Measurements as given in PubChem BioAssay AID651608 (The Scripps Research Institute Molecular Screening Center, 2012).
The other results are listed elsewhere or left out. Unmarked numbers belong to inactive results. Calls of active or inactive are those of the source.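 The calls were made as follows: active = average inhibition over triplicates above the hit cutoff set in the earlier primary screen (cut at about 25% in these data); inactive = the rest.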

Molecular target: ADP-ribosylation factor GTPase-activating protein 1 (Rattus norvegicus) (UniProt Q62848)
Assay: retest of rat ARFGAP1 GAP activity blockers – biochemical, fluorescence polarization, triplicate, confirmation (AID 651608);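 also: 0% = Arfgap1 plus ARF1-GTP with DMSO and 100% = wells lacking Arfgap1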
Details: ARFGAP1-stimulated ARF1 GTP hydrolysis, GDP tracer FP; at 16.5 µM; active compounds read high
Outline: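 Assay system: purified rat Arfgap1 GAP domain with human ARF1; signal: GDP tracer fluorescence polarization; reagent: GTP-loaded human ARF1 missing its first 17 residues; benchmarks: high control wells lacking Arfgap1; medium: HEPES-based assay buffer at pH 7.5; incubation: reaction 120 min at 25 °C after 20 min pre-incubation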

Sequence of ADP-ribosylation factor GTPase-activating protein 1 (Rattus norvegicus) (Q62848 whole entry, looked up): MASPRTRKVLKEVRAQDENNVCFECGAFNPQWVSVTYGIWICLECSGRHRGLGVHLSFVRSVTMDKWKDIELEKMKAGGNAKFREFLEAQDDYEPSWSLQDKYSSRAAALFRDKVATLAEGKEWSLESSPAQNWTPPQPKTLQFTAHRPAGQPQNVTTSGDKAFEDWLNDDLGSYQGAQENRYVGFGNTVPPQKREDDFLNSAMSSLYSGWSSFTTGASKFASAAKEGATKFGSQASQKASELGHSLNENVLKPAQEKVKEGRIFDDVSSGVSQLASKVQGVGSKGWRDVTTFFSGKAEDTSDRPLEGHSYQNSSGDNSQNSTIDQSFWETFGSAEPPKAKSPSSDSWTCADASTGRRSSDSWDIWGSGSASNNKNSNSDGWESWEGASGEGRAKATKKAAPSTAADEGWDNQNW

SMILES | inhibition
Cc1ccc2nc(N3C(=O)C(O)=C(C(=O)c4ccco4)C3c3cccc(O)c3)sc2c1 (configuration not stated) | 18.3%
Cn1c(=O)[nH]c(=O)c2c1nc(N1CCN(CCO)CC1)n2CCSc1nc2ccccc2s1 | -2.06%
O=C(/C=C/c1cn(-c2ccccc2)nc1-c1ccc2c(c1)OCCO2)NCCCN1CCOCC1 | 13%
Cc1ccc(-n2ncc3c2ncn2nc(-c4ccco4)nc32)c(C)c1 | 3.31%
COc1ccc(C(CNC(=O)c2cccc(S(=O)(=O)Nc3ccccc3Cl)c2)N2CCOCC2)cc1 (configuration not stated) | 4.17%
CCNS(=O)(=O)c1ccc(NC(=O)Nc2cccc(C(F)(F)F)c2)cc1 | 18.2%
Cc1ccc2nc(SCC(=O)N3CC(C)OC(C)C3)nc(=O)n2c1 (configuration not stated) | 90.3% (active)
CCOC(=O)C1CCN(C(c2cc3cc(C)cc(C)c3[nH]c2=O)c2nnnn2C2CCCCC2)CC1 (configuration not stated) | 0.48%
C#C[C@]1(O)CC[C@H]2[C@@H]3CCC4=CC(=O)CC[C@@H]4[C@H]3CC[C@@]21CC | 4.82%
COc1ccc(C(N)c2csc(NC(=O)Nc3cccc(C(F)(F)F)c3)n2)cc1 (configuration not stated) | 19.2%
CC(C)CCSc1ncnc2c1oc1nc3c(cc12)COC(C)(C)C3 | 1.56%
CCO[C@@H]1OC(C(N)=O)=C[C@H](c2ccc(Br)cc2)[C@H]1CCCO | 0.74%
CCn1c(SCc2cc(=O)n3ccsc3n2)nc2ccccc21 | -5.82%
CC1CCc2[nH]c3ccc(C(=O)N(C)CC(=O)Nc4cccc(F)c4)cc3c2C1 (configuration not stated) | 1.73%
CCN(CC)c1ccc(NC(=O)CN2CCN(c3ccccn3)CC2)cc1 | -5.51%
O=C(CCc1ccccc1)Nc1ncc([N+](=O)[O-])s1 | -7.17%
CN(C)CCNC(=O)c1ccc(-c2cn3c(-c4ccc(Oc5ccccc5)cc4)cnc3cn2)cc1 | 48.8% (active)
O=C(NC1CCCCC1)c1ccc(CNc2c(N3CCOCC3)c(=O)c2=O)cc1 | -1.66%
COc1ccc(CNC(=O)C(Cc2ccccc2)n2cccc2)cc1 (configuration not stated) | 2%

SMILES | inhibition
CCOC(=O)c1ccc(Nc2cc3ccccc3c(=O)[nH]2)cc1 | 9.83%
COc1ccc(Cl)cc1NC(=O)Cn1nc(-c2ccc(C)cc2)n(C)c1=S | 1.54%
COc1cccc(CNc2nc(C(F)(F)F)nc3ccccc23)c1 | 8.01%
Nc1ccc(S(=O)(=O)Nc2nccc(/C=C/c3ccc(Br)s3)n2)cc1 | -3.16%
O=C(O)CSCc1ccc(C(=O)O)o1 | 5.16%
COC(=O)c1cc2c(c3c4ccccc4n(S(=O)(=O)c4cccc(C)c4)c13)C(=O)N(Cc1ccccc1)C2 | -0.32%
COCCNc1cc(-c2ccccc2)nc2cc(-c3cccc(F)c3)nn12 | 10.8%
c1ccc(-c2cc(-c3nnc4sc(-c5ccccn5)nn34)[nH]n2)cc1 | 36.3% (active)
Cc1cc(C)cc(NC(=O)C2CCCN(S(=O)(=O)c3ccc4[nH]c(=O)ccc4c3)C2)c1 (configuration not stated) | 0.48%
OC(COc1cccc(OCC(O)CN2CCCC2)c1)CN1CCCC1 (configuration not stated) | 1.32%
O=C(O)CCn1cc(/C=C/C(=O)c2ccc(Cl)cc2)c(-c2cccc(Br)c2)n1 | -2.84%
O=C(Nc1cccc(-c2nc3ccccc3[nH]2)c1)c1ccc(C(=O)Nc2cccc(-c3nc4ccccc4[nH]3)c2)cc1 | 60.7% (active)
COc1ccc(/C=C2\SC(=S)N(CCCC(=O)NC3CCCC3)C2=O)cc1OC | -4.01%
COc1ccccc1OCC(=O)OCn1c(SC)nnc(C)c1=O | 0.34%
COc1ccc(NC(=O)c2cn(-c3ccccc3)nc2SC)cc1 | 18.4%
COc1ccc(-n2nc3c(N4CCC(C(=O)NCc5ccccc5)CC4)nnc(C)c3c2C)cc1 | 44% (active)
Cc1ccc(NC(=O)c2ccc(Oc3ncccn3)cc2)cc1 | 1.89%
COc1ccc(-c2csc(Nc3ccc(O)cc3)n2)cc1 | 4.53%
